Measured values: article PMC8458242 (Biochimie, 2021)
Entries after “also recorded” stand apart in the source; their conditions may differ. Like-named read-outs stand apart in the source and are kept apart here.

What was measured:
CMV AD169 = experiment: Anti-CMV activity in WS1 cell cultures; type: cell-based, Human cytomegalovirus; settings: human fibroblast WS1 cell line infected with CMV AD169, 5 days, n=3
[1] = Viability assay in WS1 cell cultures; type: cell-based, human; settings: human, WS1 cells
[2] = Viability assay in MT-4 cell cultures; type: cell-based, Human; settings: human, MT-4 cells
CMV (AD169) = experiment: Anti-CMV activity in HIV-1/CMV coinfected human tissues ex vivo; type: cell-based, Human cytomegalovirus; settings: for inhibition of number of CMV DNA copies/μL: HIV-1/CMV-coinfected human lymphoid tissue, 10 μM, 15 days
How it was run: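 Human tonsil tissue blocks (2-3 mm) cultured on collagen sponge at the air-liquid interface in RPMI 1640 with 15% FBS. Blocks pretreated with test compound (10 μM) 12 h before simultaneous infection with HIV-1 X4LAI.04 and CMV AD169 stocks. Medium changed every 3 days; 15 days at 37°C. CMV DNA in culture medium measured by real-time PCR, as percent of untreated control. Means ± SEM, 3 or 6 donors.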

HIV-1 (X4LAI.04) = experiment: Anti-HIV-1 activity in HIV-1/CMV coinfected human tissues ex vivo; type: cell-based; settings: for inhibition of HIV-1 replication by controls: coinfected tissues, control drugs, concentration not given, n=3; for inhibition of cumulative production of p24gag: HIV-1/CMV-coinfected human lymphoid tissue, 10 μM, 15 days
How it was run: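 Tonsillar tissue blocks (2-3 mm) kept on collagen sponge at the air-liquid interface, RPMI 1640 with 15% FBS. Pretreated with test compound at 10 μM 12 h before coinoculation with HIV-1 X4LAI.04 and CMV AD169. Medium changed every 3 days; cultured 15 days at 37°C. p24gag in medium measured by Luminex bead assay, as percent of untreated control. Means ± SEM, 3 or 6 donors.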

CMV = settings: cited from earlier work
MT-4 cells [3] = settings: cited from earlier work
MT-4 cells [4] = experiment: Viability assay in MT-4 cell cultures; type: cell-based, Human
WS1 cells = experiment: Viability assay in WS1 cell cultures; type: cell-based, human; settings: read-out: Cytotoxicity CC50; WS1 cell line, MTT, three days
[5] = tested on: esterase from porcine liver; experiment: Hydrolysis of the compounds by esterase from porcine liver; settings: Tris-HCl buffer pH 8.2, 37 °C
HIV-1 X4LAI.04 = experiment: Anti HIV-1 activity in human tonsillar tissue ex vivo; type: cell-based; settings: 12 days
[6] = tested on: esterase from porcine liver
[7] = 1 nM (first of five concentrations ranging from 1 nM to 10 μM)
[8] = 10 μM (fifth of five concentrations ranging from 1 nM to 10 μM)
[9] = fourth of five concentrations ranging from 1 nM to 10 μM
[10] = second of five concentrations ranging from 1 nM to 10 μM
[11] = third of five concentrations ranging from 1 nM to 10 μM

SMILES: O=C(O)Cn1c(=O)ccn(CCCOc2ccc(Br)cc2)c1=O [2a, [3-[3-(4-bromophenoxy)propyl]-2,6-dioxo-3,6-dihydropyrimidin-1(2H)-yl]acetic acid]
- Antiviral activity EC50 ± SD (CMV AD169): inactive
- CC50 at 3 days [1]: 965 µM

SMILES: O=C(O)Cn1c(=O)ccn(CCCCCOc2ccc(Br)cc2)c1=O [2b, [3-[5-(4-bromophenoxy)pentyl]-2,6-dioxo-3,6-dihydropyrimidin-1(2H)-yl]acetic acid]
- CC50 at 3 days [1]: 749 µM

SMILES: O=C(O)Cn1c(=O)ccn(CCCCCCOc2ccc(Br)cc2)c1=O [2c, [3-[6-(4-bromophenoxy)hexyl]-2,6-dioxo-3,6-dihydropyrimidin-1(2H)-yl]acetic acid]
- CC50 at 3 days [2]: > 100 µM
- CC50 at 3 days [1]: 724 µM
- inhibition of CMV by control compounds (CMV (AD169); coinfected tissues, control compounds, concentration not given, n=3): 68.6 ± 11.3%

SMILES: O=C(O)Cn1c(=O)ccn(CCCCCCCCOc2ccc(Br)cc2)c1=O [2d, [3-[8-(4-bromophenoxy)octyl]-2,6-dioxo-3,6-dihydropyrimidin-1(2H)-yl]acetic acid]
- CC50 at 3 days [1]: 90.5 µM

SMILES: O=C(O)Cn1c(=O)ccn(CCCCCCCCCCOc2ccc(Br)cc2)c1=O [2e, [3-[10-(4-bromophenoxy)decyl]-2,6-dioxo-3,6-dihydropyrimidin-1(2H)-yl]acetic acid]
- Antiviral activity EC50 ± SD (CMV AD169): inactive
- CC50 at 3 days [1]: 164 µM

SMILES: O=C(O)Cn1c(=O)ccn(CCCCCCCCCCCCOc2ccc(Br)cc2)c1=O [2f, [3-[12-(4-bromophenoxy)dodecyl]-2,6-dioxo-3,6-dihydropyrimidin-1(2H)-yl]acetic acid]
- Antiviral activity EC50 ± SD (CMV AD169): inactive
- CC50 at 3 days [1]: 22 µM

SMILES: Nc1ccn([C@@H]2CS[C@H](CO)O2)c(=O)n1 [3TC, (−)-L-2′,3′-dideoxy-3′-thiacytidine]
- inhibition of HIV-1 replication by controls (HIV-1 (X4LAI.04)): 99.7 ± 0.2%
- effect on CMV replication / anti CMV activity (CMV): no effect on CMV replication
- CC50 (MT-4 cells [3]): > 100 µM

SMILES: Cc1cn([C@H]2C[C@H](N=[N+]=[N-])[C@@H](COC(=O)Cn3c(=O)ccn(CCCOc4ccc(Br)cc4)c3=O)O2)c(=O)[nH]c1=O [3a, (3'-azido-3'-deoxytimidine)-2-(3-((4-bromophenoxy)propyl)-2,6-dioxo-2,3-dihydropyrimidin-1(6H)-yl)acetate]
- CC50 (MT-4 cells [4]): 82.1 µM
- CC50 (WS1 cells): 347 µM

SMILES: Cc1cn([C@H]2C[C@H](N=[N+]=[N-])[C@@H](COC(=O)Cn3c(=O)ccn(CCCCCOc4ccc(Br)cc4)c3=O)O2)c(=O)[nH]c1=O [3b, (3'-azido-3'-deoxytimidine)-2-(3-((4-bromophenoxy)pentyl)-2,6-dioxo-2,3-dihydropyrimidin-1(6H)-yl)acetate]
- CC50 (MT-4 cells [4]): > 100 µM
- CC50 (WS1 cells): 173 µM
- T1/2 of hydrolysis by esterase [5]: 7 to 8 h

SMILES: Cc1cn([C@H]2C[C@H](N=[N+]=[N-])[C@@H](COC(=O)Cn3c(=O)ccn(CCCCCCOc4ccc(Br)cc4)c3=O)O2)c(=O)[nH]c1=O [3c, (3'-azido-3'-deoxytimidine)-2-(3-((4-bromophenoxy)hexyl)-2,6-dioxo-2,3-dihydropyrimidin-1(6H)-yl)acetate]
- CC50 (MT-4 cells [4]): > 100 µM
- CC50 (WS1 cells): 393 µM
- inhibition of HIV-1 replication (HIV-1 X4LAI.04; [7]): 0 ± 0.5%
- inhibition of HIV-1 replication (HIV-1 X4LAI.04; [8]): 96.2 ± 1.0%
- inhibition of HIV-1 replication (HIV-1 X4LAI.04; [9]): 76.5 ± 3.3%
- inhibition of HIV-1 replication (HIV-1 X4LAI.04; [10]): 17.9 ± 8.2%
- inhibition of HIV-1 replication (HIV-1 X4LAI.04; [11]): 31.4 ± 7.7%
- inhibition of cumulative production of p24gag (HIV-1 (X4LAI.04)): 97.2 ± 2.1%
- inhibition of number of CMV DNA copies/μL (CMV (AD169)): 86.9 ± 3.3%
- T1/2 of hydrolysis by esterase [5]: 7 to 8 h

SMILES: Cc1cn([C@H]2C[C@H](N=[N+]=[N-])[C@@H](COC(=O)Cn3c(=O)ccn(CCCCCCCCOc4ccc(Br)cc4)c3=O)O2)c(=O)[nH]c1=O [3d, (3'-azido-3'-deoxytimidine)-2-(3-((4-bromophenoxy)octyl)-2,6-dioxo-2,3-dihydropyrimidin-1(6H)-yl)acetate]
- CC50 (MT-4 cells [4]): > 100 µM
- CC50 (WS1 cells): 600 µM

SMILES: Cc1cn([C@H]2C[C@H](N=[N+]=[N-])[C@@H](COC(=O)Cn3c(=O)ccn(CCCCCCCCCCOc4ccc(Br)cc4)c3=O)O2)c(=O)[nH]c1=O [3e, (3'-azido-3'-deoxytimidine)-2-(3-((4-bromophenoxy)decyl)-2,6-dioxo-2,3-dihydropyrimidin-1(6H)-yl)acetate]
- CC50 (MT-4 cells [4]): > 100 µM
- CC50 (WS1 cells): 182 µM

SMILES: Cc1cn([C@H]2C[C@H](N=[N+]=[N-])[C@@H](COC(=O)Cn3c(=O)ccn(CCCCCCCCCCCCOc4ccc(Br)cc4)c3=O)O2)c(=O)[nH]c1=O [3f, (3'-azido-3'-deoxytimidine)-2-(3-((4-bromophenoxy)dodecyl)-2,6-dioxo-2,3-dihydropyrimidin-1(6H)-yl)acetate]
- CC50 (MT-4 cells [4]): > 100 µM
- CC50 (WS1 cells): 253 µM

SMILES: Nc1ccn([C@@H]2CS[C@H](COC(=O)Cn3c(=O)ccn(CCCCCCOc4ccc(Br)cc4)c3=O)O2)c(=O)n1 [4c, ((−)-L-2′,3′-dideoxy-3′-thiacytidine)-2-(3-((4-bromophenoxy)hexyl)-2,6-dioxo-2,3-dihydropyrimidin-1(6H)-yl)acetate]
- CC50 (MT-4 cells [4]): > 100 µM
- inhibition of HIV-1 replication (HIV-1 X4LAI.04; [7]): 0.6 ± 0.2%
- inhibition of HIV-1 replication (HIV-1 X4LAI.04; [8]): 99.6 ± 0.1%
- inhibition of HIV-1 replication (HIV-1 X4LAI.04; [9]): 88.6 ± 2.9%
- inhibition of HIV-1 replication (HIV-1 X4LAI.04; [10]): 14.6 ± 6.5%
- inhibition of HIV-1 replication (HIV-1 X4LAI.04; [11]): 45.7 ± 3.7%
- inhibition of cumulative production of p24gag (HIV-1 (X4LAI.04)): 99.4 ± 0.4%
- inhibition of number of CMV DNA copies/μL (CMV (AD169)): 78.7 ± 1.7%
- T1/2 of hydrolysis by esterase [5]: about 24 hrs

SMILES: Cc1cn([C@H]2C[C@H](N=[N+]=[N-])[C@@H](CO)O2)c(=O)[nH]c1=O [AZT, 2',3'-dideoxy-3'-azidothymidine]
- inhibition of HIV-1 replication by controls (HIV-1 (X4LAI.04)): 97.0 ± 1.6%
- effect on CMV replication / anti CMV activity (CMV): does not have any anti CMV activity; also recorded: no effect on CMV replication
- CC50 (MT-4 cells [3]): > 100 µM

SMILES: Nc1nc(O)c2ncn(COC(CO)CO)c2n1 [GCV, ganciclovir, reference compound]
- CC50 at 3 days [1]: 500 µM

SMILES: CC(=O)OC[C@H]1O[C@@H](n2cc(C)c(=O)[nH]c2=O)C[C@@H]1OC(C)=O [Thymidine diacetate]
- hydrolysis totally completed after [6]: 5 to 6 h
